Assay results as given in ChEMBL document CHEMBL2203146, “Search for anticonvulsant and analgesic active derivatives of dihydrofuran-2(3H)-one” (Bioorg Med Chem, 2012).
The source made the active and inactive calls.

How the values were obtained:
Mus musculus [1] = experiment: Anesthetic activity in […] assessed as latency in response to thermal stimuli administered as 2% solution, sc measured after 15 mins by modified tail immersion test; type: functional, albino CF1
Mus musculus [2] = experiment: Anesthetic activity in albino CF1 mouse assessed as latency in response to thermal stimuli administered as 1% solution, sc measured after 15 mins by modified tail immersion test; type: functional
Method in brief: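 Male Albino Swiss (CD-1) mice, 6-8 per group, tested at 1% and 2% compound concentration. Tail distal 3 cm immersed in water at 50 ± 0.5 °C 15 min after treatment. Tail-withdrawal latency recorded with a 20 s cutoff. Value is % difference in latency vs vehicle-treated mice. Mean ± SEM, Student's t-test.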

Mus musculus [3] = experiment: […] activity in ip dosed albino CF1 mouse assessed as inhibition of phenylbenzoquinone-induced writhing administered after 30 mins prior challenge; type: functional
Method in brief: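 Male Albino Swiss (CD-1) mice, 6-8 per dose. Compound given ip in 0.5% methylcellulose. 30 min later, 0.25 ml of 0.02% phenylbenzoquinone injected. After 5 min, writhes counted over 10 min. % effect = (vehicle mean − drug mean)/vehicle mean × 100. ED50 derived; Student's t-test.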

Mus musculus [4] = experiment: Analgesic activity in albino CF1 mouse assessed as inhibition of heat-induced paw licking or jumping behaviour administered after 30 mins prior heat challenge by hot plate method; type: functional
Mus musculus [5] = experiment: Anticonvulsant activity in albino CF1 mouse assessed as protection against subcutaneous metrazol-induced seizures at 30 to 300 mg/kg, ip after 0.5 to 4 hrs; type: functional, organism-based
Method in brief: (§1)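 CF No. 1 male mice dosed ip at 30, 100 or 300 mg/kg (saline or 0.5% methylcellulose), then given pentetrazole 85 mg/kg sc as 0.5% solution in posterior midline. Watched 30 min. Protection means no threshold seizure (single clonic spasm episode of at least 5 s). Expressed as protected/tested.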

Mus musculus [6] = experiment: Neurotoxicity in albino CF1 mouse assessed as minimal motor impairment at 30 mg/kg, ip after 4 hrs by rotorod test; type: toxicity, organism-based; set-up: dose 30 mg/kg, route intraperitoneal; conditions: in vivo
Method in brief: (§2)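 Rotarod in male CF No. 1 mice after ip dosing (30, 100, 300 mg/kg; saline or 0.5% methylcellulose) at 15–240 min. Knurled plastic rod, 1-inch diameter, 6 rpm. Toxicity means failing to stay on for 1 min on three successive attempts. Recorded as toxic/tested.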

Mus musculus [7] = experiment: Neurotoxicity in albino CF1 mouse assessed as minimal motor impairment at 30 mg/kg, ip after 0.5 hr by rotorod test; type: toxicity, organism-based; set-up: dose 30 mg/kg, route intraperitoneal; conditions: in vivo
Method in brief: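 Male albino CF No. 1 mice, compound ip in saline or 0.5% methylcellulose. Rotarod: 1-inch knurled rod at 6 rpm. Toxicity is failure to stay on the rod for 1 min on three successive attempts. Expressed as toxic/tested.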

Mus musculus [8] = experiment: Neurotoxicity in albino CF1 mouse assessed as minimal motor impairment at 300 mg/kg, ip after 4 hrs by rotorod test; type: toxicity, organism-based; set-up: dose 300 mg/kg, route intraperitoneal; conditions: in vivo; method in brief: as §2
Mus musculus [9] = experiment: Neurotoxicity in albino CF1 mouse assessed as minimal motor impairment at 300 mg/kg, ip after 0.5 hr by rotorod test; type: toxicity, organism-based; set-up: dose 300 mg/kg, route intraperitoneal; conditions: in vivo; method in brief: as §2
Mus musculus [10] = experiment: Neurotoxicity in albino CF1 mouse assessed as minimal motor impairment at 100 mg/kg, ip after 4 hrs by rotorod test; type: toxicity, organism-based; set-up: dose 100 mg/kg, route intraperitoneal; conditions: in vivo; method in brief: as §2
Mus musculus [11] = experiment: Neurotoxicity in albino CF1 mouse assessed as minimal motor impairment at 100 mg/kg, ip after 1 hr by rotorod test; type: toxicity, organism-based; set-up: dose 100 mg/kg, route intraperitoneal; conditions: in vivo; method in brief: as §2
Mus musculus [12] = experiment: Neurotoxicity in albino CF1 mouse assessed as minimal motor impairment at 100 mg/kg, ip after 0.5 hr by rotorod test; type: toxicity, organism-based; set-up: dose 100 mg/kg, route intraperitoneal; conditions: in vivo; method in brief: as §2
Mus musculus [13] = experiment: Neurotoxicity in albino CF1 mouse assessed as minimal motor impairment at 100 mg/kg, ip after 0.25 hr by rotorod test; type: toxicity, organism-based; set-up: dose 100 mg/kg, route intraperitoneal; conditions: in vivo; method in brief: as §2
Mus musculus [14] = experiment: Anticonvulsant activity in albino CF1 mouse assessed as protection against maximal electroshock-induced seizures at 30 mg/kg, ip after 0.5 hr; type: functional, organism-based; set-up: dose 30 mg/kg
Method in brief: (§3)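 Male albino CF No. 1 mice, 18–25 g. Compound in saline or 0.5% methylcellulose, ip. Seizures elicited by 60-cycle alternating current maximal electroshock. Result expressed as animals protected/animals tested.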

Mus musculus [15] = experiment: Anticonvulsant activity in albino CF1 mouse assessed as protection against maximal electroshock-induced seizures at 30 mg/kg, ip after 4 hrs; type: functional, organism-based; set-up: dose 30 mg/kg; method in brief: as §3
Mus musculus [16] = experiment: Anticonvulsant activity in albino CF1 mouse assessed as protection against maximal electroshock-induced seizures at 300 mg/kg, ip after 4 hrs; type: functional, organism-based; set-up: dose 300 mg/kg
Method in brief: (§4)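 Male albino CF No. 1 mice (18–25 g) dosed ip at 30, 100 and 300 mg/kg in saline or 0.5% methylcellulose, tested 15, 30, 60 and 240 min after dosing. Maximal electroshock seizures elicited with 60-cycle alternating current. Scored as animals protected/animals tested, small qualitative groups.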

Mus musculus [17] = experiment: Anticonvulsant activity in albino CF1 mouse assessed as protection against maximal electroshock-induced seizures at 300 mg/kg, ip after 0.5 hr; type: functional, organism-based; set-up: dose 300 mg/kg; method in brief: as §4
Mus musculus [18] = experiment: Anticonvulsant activity in albino CF1 mouse assessed as protection against maximal electroshock-induced seizures at 100 mg/kg, ip after 4 hrs; type: functional, organism-based; set-up: dose 100 mg/kg; method in brief: as §4
Mus musculus [19] = experiment: Anticonvulsant activity in albino CF1 mouse assessed as protection against maximal electroshock-induced seizures at 100 mg/kg, ip after 1 hr; type: functional, organism-based; set-up: dose 100 mg/kg; method in brief: as §4
Mus musculus [20] = experiment: Anticonvulsant activity in albino CF1 mouse assessed as protection against maximal electroshock-induced seizures at 100 mg/kg, ip after 0.5 hr; type: functional, organism-based; set-up: dose 100 mg/kg; method in brief: as §4
Mus musculus [21] = experiment: Anticonvulsant activity in albino CF1 mouse assessed as protection against maximal electroshock-induced seizures at 100 mg/kg, ip after 0.25 hr; type: functional, organism-based; set-up: dose 100 mg/kg; method in brief: as §4
Rattus norvegicus [22] = experiment: Neurotoxicity in Sprague-Dawley rat assessed as minimal motor impairment at 30 mg/kg, po after 4 hrs by rotorod test; type: toxicity, organism-based; set-up: dose 30 mg/kg, route oral; conditions: in vivo
Rattus norvegicus [23] = experiment: Neurotoxicity in Sprague-Dawley rat assessed as […] at 30 mg/kg, po after 2 hrs […]; type: toxicity, organism-based; set-up: dose 30 mg/kg, route oral; conditions: in vivo
Rattus norvegicus [24] = experiment: Neurotoxicity in Sprague-Dawley rat assessed as […] at 30 mg/kg, po after 1 hr […]; type: toxicity, organism-based; set-up: dose 30 mg/kg, route oral; conditions: in vivo
Rattus norvegicus [25] = experiment: Neurotoxicity in Sprague-Dawley rat assessed as minimal motor impairment at 30 mg/kg, po after 0.5 hr by rotorod test; type: toxicity, organism-based; set-up: dose 30 mg/kg, route oral; conditions: in vivo
Rattus norvegicus [26] = experiment: Neurotoxicity in Sprague-Dawley rat assessed as […] at 30 mg/kg, po after 0.25 hr […]; type: toxicity, organism-based; set-up: dose 30 mg/kg, route oral; conditions: in vivo
Rattus norvegicus [27] = experiment: Anticonvulsant activity in Sprague-Dawley rat assessed as protection against maximal electroshock-induced seizures at 30 mg/kg, po after 4 hrs; type: functional, organism-based; set-up: dose 30 mg/kg
Method in brief: (§5)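 Male Sprague-Dawley rats (100–150 g), compound given orally at 30 mg/kg, dissolved in saline or suspended in 0.5% methylcellulose. Maximal electroshock seizures elicited with 60-cycle alternating current. Result recorded as number protected/number tested at each time point.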

Rattus norvegicus [28] = experiment: Anticonvulsant activity in Sprague-Dawley rat assessed as protection against maximal electroshock-induced seizures at 30 mg/kg, po after 2 hrs; type: functional, organism-based; set-up: dose 30 mg/kg; method in brief: as §5
Rattus norvegicus [29] = experiment: Anticonvulsant activity in Sprague-Dawley rat assessed as protection against maximal electroshock-induced seizures at 30 mg/kg, po after 1 hr; type: functional, organism-based; set-up: dose 30 mg/kg; method in brief: as §5
Rattus norvegicus [30] = experiment: Anticonvulsant activity in Sprague-Dawley rat assessed as protection against maximal electroshock-induced seizures at 30 mg/kg, po after 0.5 hr; type: functional, organism-based; set-up: dose 30 mg/kg; method in brief: as §5
Rattus norvegicus [31] = experiment: Anticonvulsant activity in Sprague-Dawley rat assessed as protection against maximal electroshock-induced seizures at 30 mg/kg, po after 0.25 hr; type: functional, organism-based; set-up: dose 30 mg/kg; method in brief: as §5
Mus musculus [32] = experiment: Toxicity in albino CF1 mouse assessed as proconvulsant activity at 30 to 300 mg/kg, ip after 0.5 to 4 hrs; type: organism-based; set-up: route intraperitoneal; conditions: in vivo; method in brief: as §1
Rattus norvegicus [33] = experiment: Anticonvulsant activity in po dosed Sprague-Dawley rat assessed as protection against maximal electroshock-induced seizures measured after 0.25 to 4 hrs; type: functional
Method in brief: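 Male Sprague-Dawley rats, 100–150 g, dosed orally at 30 mg/kg. Maximal electroshock (60-cycle alternating current) applied at time points after dosing. Scored as animals protected/animals tested.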

COc1ccc(Cl)cc1N1CCN(C2CCOC2=O)CC1 (racemic)
Activity (Mus musculus [1]): 29% | Activity (Mus musculus [2]): 12% | ED50 (Mus musculus [3]): 19 mg/kg | ED50 (Mus musculus [4]): 28.1 mg/kg | Activity (Mus musculus [5]): inactive | Activity (Mus musculus [6]): Non-toxic | Activity (Mus musculus [7]): Toxic | Activity (Mus musculus [8]): Toxic | Activity (Mus musculus [9]): Toxic | Activity (Mus musculus [10]): Toxic | Activity (Mus musculus [11]): Toxic | Activity (Mus musculus [12]): Toxic | Activity (Mus musculus [13]): Non-toxic | Activity (Mus musculus [14]): inactive | Activity (Mus musculus [15]): inactive | Activity (Mus musculus [16]): inactive | Activity (Mus musculus [17]): Active | Activity (Mus musculus [18]): inactive | Activity (Mus musculus [19]): inactive | Activity (Mus musculus [20]): inactive | Activity (Mus musculus [21]): inactive

C/C(Nc1ccccc1)=C1\CCOC1=O
Activity (Rattus norvegicus [22]): Non-toxic | Activity (Rattus norvegicus [23]): Non-toxic | Activity (Rattus norvegicus [24]): Non-toxic | Activity (Rattus norvegicus [25]): Non-toxic | Activity (Rattus norvegicus [26]): Non-toxic | Activity (Rattus norvegicus [27]): inactive | Activity (Rattus norvegicus [28]): inactive | Activity (Rattus norvegicus [29]): inactive | Activity (Rattus norvegicus [30]): inactive | Activity (Rattus norvegicus [31]): inactive | Activity (Mus musculus [5]): inactive | Activity (Mus musculus [8]): Non-toxic | Activity (Mus musculus [9]): Toxic | Activity (Mus musculus [10]): Non-toxic | Activity (Mus musculus [11]): Non-toxic | Activity (Mus musculus [12]): Non-toxic | Activity (Mus musculus [13]): Non-toxic | Activity (Mus musculus [16]): inactive | Activity (Mus musculus [17]): Active | Activity (Mus musculus [18]): inactive | Activity (Mus musculus [19]): inactive | Activity (Mus musculus [20]): inactive | Activity (Mus musculus [21]): Active

O=C1OCCC1N1CCc2ccccc2C1 (racemic)
ED50 (Mus musculus [3]): 3.7 mg/kg | ED50 (Mus musculus [4]): 32.4 mg/kg | Activity (Mus musculus [32]): Toxic | Activity (Mus musculus [5]): inactive | Activity (Mus musculus [8]): Non-toxic | Activity (Mus musculus [9]): Non-toxic | Activity (Mus musculus [10]): Non-toxic | Activity (Mus musculus [12]): Non-toxic | Activity (Mus musculus [16]): inactive | Activity (Mus musculus [17]): inactive | Activity (Mus musculus [18]): inactive | Activity (Mus musculus [20]): inactive

O=C1OCCC1N1CCN(c2cccc(C(F)(F)F)c2)CC1 (racemic)
Activity (Mus musculus [1]): 149% | Activity (Mus musculus [2]): 81% | ED50 (Mus musculus [3]): 0.8 mg/kg | ED50 (Mus musculus [4]): 1.3 mg/kg | ED50 (Rattus norvegicus [33]): 112 mg/kg | Activity (Rattus norvegicus [22]): Non-toxic | Activity (Rattus norvegicus [23]): Non-toxic | Activity (Rattus norvegicus [24]): Non-toxic | Activity (Rattus norvegicus [25]): Toxic | Activity (Rattus norvegicus [26]): Non-toxic | Activity (Rattus norvegicus [27]): Active | Activity (Rattus norvegicus [28]): Active | Activity (Rattus norvegicus [29]): inactive | Activity (Rattus norvegicus [30]): inactive | Activity (Rattus norvegicus [31]): inactive | Activity (Mus musculus [5]): inactive | Activity (Mus musculus [8]): Non-toxic | Activity (Mus musculus [9]): Toxic | Activity (Mus musculus [10]): Non-toxic | Activity (Mus musculus [12]): Non-toxic | Activity (Mus musculus [16]): inactive | Activity (Mus musculus [17]): Active | Activity (Mus musculus [18]): Active | Activity (Mus musculus [20]): inactive
